Laboratory results taken from ChEMBL document CHEMBL2062503, “Potent and Selective Inhibitors of CK2 Kinase Identified through Structure-Guided Hybridization” (ACS Med Chem Lett, 2012).
In brackets after ≈: the same amount, converted by molar mass. Activity calls are given as the source filed them. The calls are words filed in the database; no cut-off is given here.

How the values were obtained:
[1] = Aqueous solubility of the compound; type: physicochemical; details: buffer
Summary of the method: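 Solubility was determined in aqueous medium at pH 7.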

[2] = Fraction unbound in human plasma; type: ADME, cell-free
SW480 = experiment: Antiproliferative activity against human SW480 cells by alamar blue assay; type: functional
Summary of the method: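 SW480 proliferation was measured with the Alamar Blue read-out, and GI50 is reported in μM.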

MDR1 [3] = experiment: Apparent permeability from apical to basolateral side in pig LLC-PK1 cells expressing MDR1; type: ADME, cell-based, Sus scrofa
[4] = target: Glycogen synthase kinase-3 beta (Homo sapiens, UniProt P49841); experiment: Inhibition of GSK3beta
Sequence of Glycogen synthase kinase-3 beta (P49841 whole entry): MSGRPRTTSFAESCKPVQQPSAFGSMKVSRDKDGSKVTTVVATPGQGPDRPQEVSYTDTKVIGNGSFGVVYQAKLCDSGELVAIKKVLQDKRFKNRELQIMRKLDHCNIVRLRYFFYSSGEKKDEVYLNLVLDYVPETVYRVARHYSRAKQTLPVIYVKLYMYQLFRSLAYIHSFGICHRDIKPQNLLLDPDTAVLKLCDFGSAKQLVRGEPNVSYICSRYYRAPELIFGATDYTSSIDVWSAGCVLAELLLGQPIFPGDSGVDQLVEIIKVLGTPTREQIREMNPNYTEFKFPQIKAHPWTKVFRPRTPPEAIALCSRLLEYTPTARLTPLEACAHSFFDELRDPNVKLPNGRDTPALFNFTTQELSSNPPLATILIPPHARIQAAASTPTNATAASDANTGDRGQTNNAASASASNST

[5] = target: Homeodomain-interacting protein kinase 2 (Homo sapiens, UniProt Q9H2X6); experiment: Inhibition of HipK2
Sequence of Homeodomain-interacting protein kinase 2 (Q9H2X6 whole entry): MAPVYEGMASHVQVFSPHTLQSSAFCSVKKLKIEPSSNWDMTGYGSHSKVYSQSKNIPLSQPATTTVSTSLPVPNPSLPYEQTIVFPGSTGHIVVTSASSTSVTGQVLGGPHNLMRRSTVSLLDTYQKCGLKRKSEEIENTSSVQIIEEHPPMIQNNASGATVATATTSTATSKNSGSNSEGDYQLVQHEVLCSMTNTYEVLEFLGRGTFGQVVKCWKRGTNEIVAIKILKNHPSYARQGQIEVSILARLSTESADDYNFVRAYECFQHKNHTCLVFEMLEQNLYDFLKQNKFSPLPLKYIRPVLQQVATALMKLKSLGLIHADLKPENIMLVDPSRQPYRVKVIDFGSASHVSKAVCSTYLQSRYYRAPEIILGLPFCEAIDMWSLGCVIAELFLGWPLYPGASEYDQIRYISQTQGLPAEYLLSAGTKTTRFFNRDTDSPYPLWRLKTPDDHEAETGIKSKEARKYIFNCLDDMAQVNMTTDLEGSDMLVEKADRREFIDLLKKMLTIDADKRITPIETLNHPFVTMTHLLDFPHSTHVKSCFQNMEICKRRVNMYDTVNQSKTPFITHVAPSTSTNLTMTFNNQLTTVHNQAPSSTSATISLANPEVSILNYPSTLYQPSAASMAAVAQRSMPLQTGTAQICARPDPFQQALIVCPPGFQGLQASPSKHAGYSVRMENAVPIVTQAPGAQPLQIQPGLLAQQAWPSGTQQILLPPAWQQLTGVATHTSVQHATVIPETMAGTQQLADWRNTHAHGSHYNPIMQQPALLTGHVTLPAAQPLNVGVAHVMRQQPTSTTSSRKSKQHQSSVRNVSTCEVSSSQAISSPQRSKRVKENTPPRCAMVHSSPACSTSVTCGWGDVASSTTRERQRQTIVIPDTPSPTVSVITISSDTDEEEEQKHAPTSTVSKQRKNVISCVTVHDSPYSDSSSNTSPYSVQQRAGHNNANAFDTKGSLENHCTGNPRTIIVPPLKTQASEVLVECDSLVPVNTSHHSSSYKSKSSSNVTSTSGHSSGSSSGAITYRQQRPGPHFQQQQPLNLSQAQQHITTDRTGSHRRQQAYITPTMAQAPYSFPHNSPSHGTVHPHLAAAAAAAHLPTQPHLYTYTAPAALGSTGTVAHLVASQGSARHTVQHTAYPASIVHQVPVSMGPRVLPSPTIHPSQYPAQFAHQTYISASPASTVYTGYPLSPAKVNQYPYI

[6] = target: Cyclin-dependent kinase 2 (Homo sapiens, UniProt P24941); experiment: Inhibition of CDK2
HCT-116 [7] = experiment: Growth inhibition of human HCT116 cells after 72 hrs by alamar blue assay; type: functional; details: HCT-116, 72 h
Summary of the method: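 HCT-116 proliferation was read out by Alamar Blue. GI50 is reported in μM as the mean of at least three experiments.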

HCT-116 [8] = experiment: Induction of apoptosis in human HCT116 cells assessed as caspase activation; type: functional, cell-based
[9] = Lipophilicity, log D of the compound; type: physicochemical; details: octanol/water
[10] = Oral bioavailability in rat at 10 mg/kg; type: ADME, organism-based; details: in vivo
Summary of the method: (§1)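 Rats received one oral dose of 10 mg/kg, and pharmacokinetic parameters were derived from that single administration.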

[11] = Clearance in rat at 10 mg/kg, po; type: ADME, organism-based; set-up: dose 10 mg/kg, route oral; details: in vivo; summary of the method: as §1
[12] = target: Voltage-gated inwardly rectifying potassium channel KCNH2 (Homo sapiens, UniProt Q12809); experiment: Inhibition of human Erg
Sequence of Voltage-gated inwardly rectifying potassium channel KCNH2 (Q12809 whole entry): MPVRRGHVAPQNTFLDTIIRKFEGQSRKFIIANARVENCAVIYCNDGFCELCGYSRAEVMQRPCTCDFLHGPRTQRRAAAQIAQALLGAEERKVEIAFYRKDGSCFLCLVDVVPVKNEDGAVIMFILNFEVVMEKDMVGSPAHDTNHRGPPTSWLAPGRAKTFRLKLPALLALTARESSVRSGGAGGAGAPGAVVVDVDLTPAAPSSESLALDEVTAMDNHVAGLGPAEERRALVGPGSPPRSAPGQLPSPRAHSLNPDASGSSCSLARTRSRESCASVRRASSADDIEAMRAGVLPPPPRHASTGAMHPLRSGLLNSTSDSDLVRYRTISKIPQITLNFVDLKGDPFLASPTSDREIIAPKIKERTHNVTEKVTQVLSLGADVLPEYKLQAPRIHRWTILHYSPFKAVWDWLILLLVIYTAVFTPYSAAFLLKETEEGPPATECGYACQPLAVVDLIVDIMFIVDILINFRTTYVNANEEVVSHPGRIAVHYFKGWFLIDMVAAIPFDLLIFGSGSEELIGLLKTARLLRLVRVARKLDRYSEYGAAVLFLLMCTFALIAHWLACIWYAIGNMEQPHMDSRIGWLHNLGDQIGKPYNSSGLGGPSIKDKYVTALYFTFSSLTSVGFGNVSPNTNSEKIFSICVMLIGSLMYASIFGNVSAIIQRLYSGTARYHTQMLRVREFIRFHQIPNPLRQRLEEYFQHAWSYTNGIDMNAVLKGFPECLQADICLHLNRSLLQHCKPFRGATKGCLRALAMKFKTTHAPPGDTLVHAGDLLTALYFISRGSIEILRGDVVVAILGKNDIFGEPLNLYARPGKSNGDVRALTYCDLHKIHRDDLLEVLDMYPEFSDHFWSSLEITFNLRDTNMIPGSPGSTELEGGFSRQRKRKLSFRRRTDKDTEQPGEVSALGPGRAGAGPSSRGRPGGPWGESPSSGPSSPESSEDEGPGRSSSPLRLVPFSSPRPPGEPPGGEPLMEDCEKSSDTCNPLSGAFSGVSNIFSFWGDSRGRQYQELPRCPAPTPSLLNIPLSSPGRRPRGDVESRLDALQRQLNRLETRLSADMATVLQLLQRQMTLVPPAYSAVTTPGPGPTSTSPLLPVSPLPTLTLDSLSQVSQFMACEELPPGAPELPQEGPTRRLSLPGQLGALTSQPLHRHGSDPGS

Cytochrome P450 1A2 = target: T1, Cytochrome P450 1A2 (Homo sapiens, UniProt P05177); experiment: Inhibition of CYP1A2; type: ADME
T1 sequence (P05177 whole entry): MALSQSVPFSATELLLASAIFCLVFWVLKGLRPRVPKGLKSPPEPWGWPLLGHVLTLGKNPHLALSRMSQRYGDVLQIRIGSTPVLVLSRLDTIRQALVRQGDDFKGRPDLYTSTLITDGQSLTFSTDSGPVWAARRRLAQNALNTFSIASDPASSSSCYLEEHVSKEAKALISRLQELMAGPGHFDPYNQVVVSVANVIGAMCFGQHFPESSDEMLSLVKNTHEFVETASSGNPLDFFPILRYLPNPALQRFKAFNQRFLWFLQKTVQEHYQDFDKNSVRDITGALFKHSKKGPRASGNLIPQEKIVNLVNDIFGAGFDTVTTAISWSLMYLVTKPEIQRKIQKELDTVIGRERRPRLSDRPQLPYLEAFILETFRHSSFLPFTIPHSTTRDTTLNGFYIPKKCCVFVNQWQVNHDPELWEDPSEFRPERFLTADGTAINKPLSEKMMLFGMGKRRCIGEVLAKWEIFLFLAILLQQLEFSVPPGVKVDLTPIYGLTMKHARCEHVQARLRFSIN

MDR1 [13] = experiment: Apparent permeability from apical to basolateral side in MDCK cells expressing MDR1; type: ADME, cell-based, Canis lupus familiaris; details: dog
[14] = target: T2, Casein kinase II subunit alpha (Homo sapiens, UniProt P68400); experiment: Inhibition of full length N-terminus His-tagged human CK2alpha expressed in insect Sf21 cells using BODIPY-FL-RRRDDDSDDD-CONH2 as substrate after 20 mins
T2 sequence (P68400 whole entry): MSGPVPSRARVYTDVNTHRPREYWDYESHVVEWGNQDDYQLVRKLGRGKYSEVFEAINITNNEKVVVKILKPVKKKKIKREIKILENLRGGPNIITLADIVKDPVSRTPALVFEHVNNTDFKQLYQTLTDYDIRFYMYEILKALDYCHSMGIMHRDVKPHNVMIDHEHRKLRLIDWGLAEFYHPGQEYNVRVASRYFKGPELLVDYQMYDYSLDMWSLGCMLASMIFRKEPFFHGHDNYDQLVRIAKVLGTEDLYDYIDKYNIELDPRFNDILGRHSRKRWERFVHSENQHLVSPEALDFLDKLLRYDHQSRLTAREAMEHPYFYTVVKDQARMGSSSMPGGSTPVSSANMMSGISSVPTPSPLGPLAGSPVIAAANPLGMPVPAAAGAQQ

[15] = Intrinsic clearance in rat liver microsomes; type: ADME, Microsome; details: read-out: CLH
[16] = target: T2, Casein kinase II subunit alpha; experiment: Inhibition of CK2alpha in human HCT116 cells assessed as decrease in AKT phosphorylation at S129 residue after 3 to 24 hrs
[17] = AUC in rat at 10 mg/kg, po; type: ADME, organism-based; set-up: dose 10 mg/kg, route oral; details: plasma; summary of the method: as §1

Structure (SMILES) | solubility [1] | fraction unbound [2] | GI50 (SW480) | GI50 (HCT-116 [7]) | logD [9] | also measured
CC(=O)Nc1ccc2ccn(-c3cc(NCCN4CCOCC4)n4ncc(C#N)c4n3)c2c1 | 2 µM (≈ 0.889 µg/mL) | 0.11 | > 30 µM |  |  | Papp A→B (MDR1 [3]): ≤ 5 ×10⁻⁶ cm/s
CC(=O)Nc1ccc2c(c1)c(-c1cc(NC3CC3)n3ncc(C#N)c3n1)cn2CCC(=O)O |  |  |  |  |  | IC50 [4]: 6 µM; IC50 [5]: 0.57 µM; IC50 [6]: > 30 µM
CC(=O)Nc1ccc2ccn(-c3cc(NC4CC4)n4ncc(C#N)c4n3)c2c1 | < 10 µM | < 0.01 | 1 µM | 0.53 µM | 3.3 | Activity (HCT-116 [8]): Active; bioavailability [10]: 5%; CL/F [11]: 10 mL/min/kg; IC50 [12]: 8.6 µM; IC50 (Cytochrome P450 1A2): 0.1 µM; Papp A→B (MDR1 [13]): 22 ×10⁻⁶ cm/s; IC50 [4]: 0.13 µM; IC50 [5]: 0.03 µM; IC50 [6]: 26 µM
CC(=O)Nc1ccc2c(c1)c(-c1cc(NC3CC3)n3ncc(C#N)c3n1)cn2CCO |  |  | 4.5 µM | 2.7 µM |  | 
CS(=O)(=O)Cc1ccc2ccn(-c3cc(NC4CC4)n4ncc(C#N)c4n3)c2c1 | < 1 µM | 0.018 |  | 16.4 µM | 2.5 | 
COc1ccc(-c2cc(Nc3ccn(C)n3)n3ncc(C#N)c3n2)cc1 |  |  |  | 4.5 µM |  | 
COC(=O)CCn1cc(-c2cc(NC3CC3)n3ncc(C#N)c3n2)c2cc(NC(C)=O)ccc21 |  |  | 6.6 µM |  |  | 
CC(=O)N(C)c1ccc2ccn(-c3cc(NC4CC4)n4ncc(C#N)c4n3)c2c1 | < 1 µM |  |  |  | 2.9 | IC50 [14]: 0.011 µM; CLint scaled [15]: 100 mL/min/kg; IC50 [4]: 1.4 µM; IC50 [5]: < 0.003 µM; IC50 [6]: > 30 µM; IC50 [16]: 0.034 µM
CC(=O)Nc1ccc2c(c1)c(-c1cc(NC3CC3)n3ncc(C#N)c3n1)cn2CCCO |  |  | 3.2 µM | 2.3 µM |  | 
CC(=O)Nc1ccc2[nH]cc(-c3cc(NC4CC4)n4ncc(C#N)c4n3)c2c1 |  |  | 0.7 µM | 0.7 µM |  | IC50 [14]: 0.005 µM; IC50 [4]: 0.25 µM; IC50 [5]: < 0.003 µM; IC50 [6]: 14 µM; IC50 [16]: 0.077 µM
COc1ccncc1-c1cc(NC2CC2)n2ncc(C#N)c2n1 |  |  | 15 µM | 16 µM |  | 
N#Cc1cnn2c(N)cc(-c3cccs3)nc12 |  |  |  | > 30 µM |  | 
CC(=O)Nc1ccc2ccn(-c3cc(NCCCCO)n4ncc(C#N)c4n3)c2c1 | 8 µM (≈ 3.23 µg/mL) | 0.041 |  | 2.8 µM | 2.6 | 
CC(=O)Nc1ccc2ccn(-c3cc(NCCN4CCCC4)n4ncc(C#N)c4n3)c2c1 | 15 µM (≈ 6.43 µg/mL) | 0.056 |  |  | 2.2 | 
CC(=O)Nc1ccc2ccn(-c3cc(Nc4ccn(C)n4)n4ncc(C#N)c4n3)c2c1 |  |  | 0.56 µM | 0.46 µM |  | 
CC(=O)Nc1ccc2c(c1)N(c1cc(NC3CC3)n3ncc(C#N)c3n1)CC2 |  |  | 0.73 µM | 0.53 µM |  | IC50 [12]: > 33 µM
COc1ccc(-c2cc(NC3CC3)n3ncc(C#N)c3n2)cc1 |  |  |  | 14 µM |  | 
CC(=O)Nc1cnc2ccn(-c3cc(NC4CC4)n4ncc(C#N)c4n3)c2c1 |  |  | 2.1 µM | 3 µM |  | IC50 [14]: < 0.003 µM; IC50 (Cytochrome P450 1A2): > 20 µM; IC50 [4]: 1 µM; IC50 [5]: 0.02 µM; IC50 [6]: > 30 µM
N#Cc1cnn2c(NC3CC3)cc(-n3ccc4ccc(CO)cc43)nc12 | < 1 µM | 0.019 |  | 10.1 µM | 3.1 | 
CC(=O)Nc1ccc2cnn(-c3cc(NC4CC4)n4ncc(C#N)c4n3)c2c1 |  |  | 5 µM | 3.7 µM |  | IC50 [14]: 0.026 µM; IC50 [12]: > 33 µM; IC50 [4]: 0.7 µM; IC50 [5]: 0.05 µM; IC50 [6]: > 30 µM
CC(=O)Nc1ccc2ccn(-c3cc(NC4COC4)n4ncc(C#N)c4n3)c2c1 | 1 µM (≈ 0.387 µg/mL) | 0.124 | 2.5 µM | 2.2 µM | 2.2 | 
CC(=O)Nc1ccc2c(c1)c(-c1cc(NC3CC3)n3ncc(C#N)c3n1)cn2C |  |  | 1.1 µM | 0.7 µM |  | 
CC(=O)Nc1cc2c(ccn2-c2cc(NC3CC3)n3ncc(C#N)c3n2)cc1C |  |  |  | > 30 µM |  | 
N#Cc1cnn2c(N)cc(-c3ccccc3)nc12 |  |  |  | > 30 µM |  | 
CC(=O)Nc1ccc2ccn(-c3cc(NCCCN(C)C)n4ncc(C#N)c4n3)c2c1 | 750 µM (≈ 312 µg/mL) | 0.1 | 25 µM |  | 1.6 | IC50 [14]: 0.03 µM; IC50 [4]: 2.6 µM; IC50 [5]: 0.06 µM; IC50 [6]: > 30 µM; IC50 [16]: 1.2 µM
CC(=O)Nc1ccc2ccn(-c3cc(NCCCN4CCCC4)n4ncc(C#N)c4n3)c2c1 | > 1000 µM | 0.067 | 13 µM |  | 1.8 | Papp A→B (MDR1 [3]): ≤ 5 ×10⁻⁶ cm/s; AUC [17]: 0.065 µM·h
